Experimental data taken from ChEMBL document CHEMBL4411320, “Synthesis and anti-HCV activity of β-d-2'-deoxy-2'-α-chloro-2'-β-fluoro and β-d-2'-deoxy-2'-α-bromo-2'-β-fluoro nucleosides and their phosphoramidate prodrugs” (Bioorg Med Chem, 2019).

How the values were obtained:
[1] = system: CCRF-CEM; assay: (§1) Cytotoxicity against human CEM cells after 6 days by trypan blue exclusion method; format: cell-based; conditions: ccrf-cem, 144 h
[2] = system: Hepatitis C virus; assay: Antiviral activity against HCV genotype 1b subgenomic replicon infected in human HuH7 clone B cells assessed as inhibition of viral RNA replication after 5 days by RT-PCR method; format: functional, organism-based, Hepacivirus hominis; conditions: subtype 1b, Huh-7, 120 h
Method in brief: (§2)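 Huh-7 cells carrying a genotype 1b subgenomic HCV replicon were exposed to compounds at concentrations […]. Total RNA was then extracted and amplified to quantify both replicon HCV RNA (antiviral read-out) and cellular ribosomal RNA (cytotoxicity read-out), in the same cultures at the same time.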

[3] = system: Vero; assay: (§3) Cytotoxicity against African green monkey Vero cells after 3 days by hemocytometric method; format: cell-based; conditions: chlorocebus sabaeus, vero, 72 h
[4] = system: PBMC; assay: (§4) Cytotoxicity against human PBMC after 6 days by trypan blue exclusion method; format: cell-based; conditions: pbmc, 144 h
[5] = system: Huh-7; assay: (§5) Cytotoxicity against human HuH7 cells assessed as reduction in rRNA levels after 5 days by RT-PCR analysis; format: cell-based; conditions: huh-7, 120 h; method in brief: as §2
[6] = as §3; format: cell-based; conditions: chlorocebus sabaeus, Vero cells
[7] = as §1; format: cell-based, CCRF-CEM; conditions: CEM cells
[8] = as §4; format: cell-based; conditions: PBMC
[9] = as §5; format: cell-based, Huh-7; conditions: HuH7 cells; method in brief: as §2

| SMILES | CC50 [1] [µM] | EC50 [2] [µM] | CC50 [3] [µM] | CC50 [4] [µM] | CC50 [5] [µM] | EC90 [2] [µM] | CC50 at 72 h [6] [µM] | CC50 at 144 h [7] [µM] | CC50 at 144 h [8] [µM] | CC50 at 120 h [9] [µM] |
| --- | --- | --- | --- | --- | --- | --- | --- | --- | --- | --- |
| Nc1ccn([C@@H]2O[C@H](CO)[C@@H](O)[C@@]2(F)Cl)c(=O)n1 | 11 | > 10 | 63 | 9.3 | 12 | – | – | – | – | – |
| O=c1ccn([C@@H]2O[C@H](CO)[C@@H](O)[C@@]2(F)Cl)c(=O)[nH]1 | > 100 | > 10 | > 100 | > 100 | > 100 | > 10 | – | – | – | – |
| Nc1ncnc2c1ncn2[C@@H]1O[C@H](CO)[C@@H](O)[C@@]1(F)Cl | > 100 | > 10 | > 100 | > 100 | > 100 | – | – | – | – | – |
| Nc1nc2c(ncn2[C@@H]2O[C@H](CO)[C@@H](O)[C@@]2(F)Cl)c(=O)[nH]1 | > 100 | > 10 | > 100 | > 100 | > 100 | > 10 | – | – | – | – |
| CC(C)OC(=O)[C@H](C)N[P@](=O)(OC[C@H]1O[C@@H](n2cnc3c(=O)[nH]c(N)nc32)[C@](F)(Br)[C@@H]1O)Oc1ccccc1 | > 100 | > 10 | > 100 | > 100 | > 100 | > 10 | – | – | – | – |
| O=c1ccn([C@@H]2O[C@H](CO)[C@@H](O)[C@@]2(F)Br)c(=O)[nH]1 | > 100 | > 10 | > 100 | > 100 | > 100 | > 10 | – | – | – | – |
| Nc1nc2c(ncn2[C@@H]2O[C@H](CO)[C@@H](O)[C@@]2(F)Br)c(=O)[nH]1 | > 100 | > 10 | > 100 | > 100 | > 100 | – | – | – | – | – |
| Nc1ccn([C@@H]2O[C@H](CO)[C@@H](O)[C@@]2(F)Br)c(=O)n1 | 3.2 | 5.1 | 2.9 | > 100 | 2.9 | > 10 | – | – | – | – |
| Nc1ncnc2c1ncn2[C@@H]1O[C@H](CO)[C@@H](O)[C@@]1(F)Br | > 100 | > 10 | > 100 | > 100 | > 100 | – | – | – | – | – |
| CC(C)OC(=O)[C@H](C)NP(=O)(OC[C@H]1O[C@@H](n2cnc3c(N)ncnc32)[C@](F)(Br)[C@@H]1O)Oc1ccccc1 (mixture of isomers) | 29 | > 10 | 71 | 19 | 6.9 | – | – | – | – | – |
| CC(C)OC(=O)[C@H](C)NP(=O)(OC[C@H]1O[C@@H](n2ccc(=O)[nH]c2=O)[C@](F)(Cl)[C@@H]1O)Oc1ccccc1 (mixture of isomers) | 90 | 0.9 | > 100 | > 100 | 1.3 | 3.7 | – | – | – | – |
| CC(C)OC(=O)[C@H](C)NP(=O)(OC[C@H]1O[C@@H](n2cnc3c(N)ncnc32)[C@](F)(Cl)[C@@H]1O)Oc1ccccc1 (mixture of isomers) | 15 | 2.7 | > 100 | 26 | 1.6 | ≥ 10 | – | – | – | – |
| CC(C)OC(=O)[C@H](C)NP(=O)(OC[C@H]1O[C@@H](n2ccc(=O)[nH]c2=O)[C@](F)(Br)[C@@H]1O)Oc1ccccc1 (mixture of isomers) | – | 0.4 | – | – | 8 | 2 | > 100 | – | – | – |
| CC(C)OC(=O)[C@H](C)NP(=O)(OC[C@H]1O[C@@H](n2ccc(N)nc2=O)[C@](F)(Br)[C@@H]1O)Oc1ccccc1 (mixture of isomers) | > 100 | 2.4 | > 100 | > 100 | 6.8 | ≥ 10 | – | – | – | – |
| CC(C)OC(=O)[C@H](C)NP(=O)(OC[C@H]1O[C@@H](n2ccc(N)nc2=O)[C@](F)(Cl)[C@@H]1O)Oc1ccccc1 (mixture of isomers) | > 100 | 0.7 | > 100 | > 100 | 23 | 3.4 | – | – | – | – |
| CC(C)OC(=O)[C@H](C)NP(=O)(OC[C@H]1O[C@@H](n2cnc3c(=O)[nH]c(N)nc32)[C@](F)(Cl)[C@@H]1O)Oc1ccccc1 (mixture of isomers) | 84 | > 10 | > 100 | > 100 | > 100 | – | – | – | – | – |
| CC(C)OC(=O)[C@H](C)N[P@](=O)(OC[C@H]1O[C@@H](n2ccc(=O)[nH]c2=O)[C@](C)(F)[C@@H]1O)Oc1ccccc1 [SOFOSBUVIR] | – | 0.05 | – | – | – | 0.37 | > 100 | > 100 | > 100 | > 100 |
